Calls of active or inactive are those of the source. No cut-off for these calls is given here.

The nature of data set [1]: Cytotoxicity against mouse Shh Light2 cells assessed as cell viability. In kind it is cell-based. The note with it: shh light ii. An outline of the steps: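 Shh-LIGHT2 (NIH3T3 with Gli-luciferase) grown in DMEM/10% calf serum with G-418 and Zeocin, plated and grown to confluence (~5–7 days); treated in DMEM with 0.5% calf serum for 30 h at 37 °C; viability read by CellTiter-Glo luminescence after 10 min at room temperature.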

In data set [2] the target is Sonic hedgehog protein (Mus musculus) (UniProt Q62226). In words: Inhibition of N-palmitoylated Shh in mouse Shh Light2 cells after 30 hrs by firefly luciferase reporter gene assay. The note with it: Shh Light II. In kind it is functional, cell-based. Put shortly:
(§1)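 Shh-LIGHT2 (NIH3T3 with Gli-luciferase) cultured in DMEM/10% calf serum with G-418 and Zeocin, grown to confluence (~5–7 days); compounds added in DMEM with 0.5% calf serum, 30 h at 37 °C; pathway activity read as luminescence with Bright-Glo reagent.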

Data set [3] concerns the target T1, Sonic hedgehog protein (Homo sapiens, UniProt Q15465). The data set can be described thus: Binding affinity to N-terminal Shh by surface plasmon resonance assay. An outline of the steps:
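SPR (Biacore T100) at 25 °C; ShhN amine-coupled to CM4 chip at 10 µg/mL in 10 mM sodium acetate pH 5.5 (1000–1200 RU), underivatized reference surface. Running/sample buffer 0.01 M HEPES pH 7.4, 0.15 M NaCl, 0.05% P20, 5% DMSO; compounds serially diluted 0.78–25 µM, 2 min injections at 80 µL/min; double referencing plus DMSO solvent correction.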
On the technique in general: SPR reads the build-up and loss of mass on a sensor chip optically.

Data set [4] addresses Sonic hedgehog protein (Mus musculus) (UniProt Q62226). The data set can be described thus: Inhibition of N-palmitoylated Shh in mouse Shh Light2 cells at 6.25 uM after 30 hrs by firefly luciferase reporter gene assay. In kind it is functional, cell-based. Conditions: Shh Light II. An outline of the steps: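 Shh-LIGHT2 (NIH3T3 carrying Gli-luciferase reporter) grown to confluence over about 5-7 days in DMEM, 10% calf serum, G-418 and Zeocin at 37 °C. Treated in DMEM with 0.5% calf serum for 30 h. Readout by luminescence with Bright-Glo. Parallel identically treated wells read with CellTiter-Glo after 10 min at room temperature.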

Data set [5] has the same target. The data set can be described thus: Inhibition of Shh in MEF deficient in ptch1 gene assessed as beta-galactosidase activity at 6.6 uM after 30 hrs by luminometry.
For data set [6], the target named is T1, Sonic hedgehog protein. In words: Inhibition of N-terminal N-palmitoylated Shh-mediated Gli2 transcription in human keratinocytes after 30 hrs by real-time quantitative PCR analysis in presence of 100 nM Smo agonist SAG. In kind it is functional, cell-based.
Data set [7] addresses Sonic hedgehog protein (Mus musculus) (UniProt Q62226). In words: Inhibition of Shh in MEF deficient in ptch1 gene assessed as beta-galactosidase activity at 1.56 to 25 uM after 30 mins by luminometry. The note with it: in the assay text read “30 hrs” for “30 mins”. Put shortly: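 Ptc1−/− mouse embryonic fibroblasts carrying β-galactosidase construct, grown in DMEM/10% FBS to confluence (3–4 days, 37 °C); compounds in DMEM/0.5% FBS for 30 h; Beta-Glo reagent added with 30 min gentle agitation at room temperature, then luminescence read.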

For data set [8] the target is unchanged. The data set can be described thus: Inhibition of N-palmitoylated Shh in mouse Shh Light2 cells at > 30 uM after 30 hrs by firefly luciferase reporter gene assay. In kind it is functional, cell-based. Conditions: Shh Light II. An outline of the steps: as §1
A general note: Reporter assays use an easily measured gene product as a stand-in for the process of interest.

Data set [9] has the same target. The data set can be described thus: Inhibition of N-terminal Shh-induced differentiation in mouse C3H10T1/2 cells assessed as inhibition of alkaline phosphatase induction. The data set is classed as cell-based. Conditions: C3H 10T1/2.
The target is the same in data set [10]. The data set can be described thus: Inhibition of N-terminal Shh-induced differentiation in mouse C3H10T1/2 cells assessed as inhibition of alkaline phosphatase induction in presence of 3.6 uM purmorphamine. Conditions: C3H 10T1/2. The data set is classed as cell-based.
The target in data set [11] is T1, Sonic hedgehog protein. In words: Inhibition of N-terminal N-palmitoylated Shh-mediated Gli2 transcription in human keratinocytes at 100 uM after 30 hrs by real-time quantitative PCR analysis. In kind it is cell-based.
Data set [12] concerns the target Sonic hedgehog protein (Mus musculus) (UniProt Q62226). The data set can be described thus: Inhibition of N-palmitoylated Shh in mouse Shh Light2 cells at 6.3 to 50 uM after 30 hrs by firefly luciferase reporter assay in presence of 100 nM Smo agonist SAG. In kind it is functional, cell-based. Conditions: Shh Light II. Put shortly: as §1
In data set [13] the target is T1, Sonic hedgehog protein. The data set can be described thus: Inhibition of N-terminal N-palmitoylated Shh-mediated Gli1 transcription in human keratinocytes after 30 hrs by real-time quantitative PCR analysis in presence of 3.6 uM Smo agonist purmorphamine. In kind it is functional, cell-based.
The target of data set [14] is T1, Sonic hedgehog protein. In words: Inhibition of Shh-mediated Gli1 mRNA transcription in human synthetic skin by real-time quantitative PCR analysis.
The target of data set [15] is Smoothened homolog (Mus musculus) (UniProt P56726). In words: Displacement of BODIPY-cyclopamine from Smo expressed in HEK293T cells after 30 mins. The note with it: HEK-293T.
Data set [16] concerns the target T1, Sonic hedgehog protein. The data set can be described thus: Inhibition of N-terminal N-palmitoylated Shh-mediated Gli2 transcription in human keratinocytes after 30 hrs by real-time quantitative PCR analysis in presence of 3.6 uM Smo agonist purmorphamine. In kind it is functional, cell-based.
Data set [17] deals with T1, Sonic hedgehog protein. The data set can be described thus: Inhibition of Shh-mediated Gli2 mRNA transcription in human synthetic skin by real-time quantitative PCR analysis.
Data set [18] has as its target T1, Sonic hedgehog protein. In words: Inhibition of N-terminal N-palmitoylated Shh-mediated Gli1 transcription in human keratinocytes after 30 hrs by real-time quantitative PCR analysis. The data set is classed as cell-based.
Data set [19] deals with Sonic hedgehog protein (Mus musculus) (UniProt Q62226). The data set can be described thus: Inhibition of N-palmitoylated Shh in mouse Shh Light2 cells at 6.3 to 50 uM after 30 hrs by firefly luciferase reporter assay in presence of 3.6 uM Smo agonist purmorphamine. The data set is classed as functional, cell-based. Conditions: Shh Light II. An outline of the steps: as §1

Data set [20] addresses T1, Sonic hedgehog protein. In words: Inhibition of N-terminal N-palmitoylated Shh-mediated Gli1 transcription in human keratinocytes after 30 hrs by real-time quantitative PCR analysis in presence of 100 nM Smo agonist SAG. The data set is classed as functional, cell-based.

T1 sequence (Q15465 24-197 limits assumed): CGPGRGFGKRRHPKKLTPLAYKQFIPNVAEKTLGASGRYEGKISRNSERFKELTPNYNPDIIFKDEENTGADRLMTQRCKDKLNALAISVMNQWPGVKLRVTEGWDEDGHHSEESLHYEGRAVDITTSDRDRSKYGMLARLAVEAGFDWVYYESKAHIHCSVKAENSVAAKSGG
Smoothened homolog (Mus musculus), sequence (P56726 whole entry, looked up): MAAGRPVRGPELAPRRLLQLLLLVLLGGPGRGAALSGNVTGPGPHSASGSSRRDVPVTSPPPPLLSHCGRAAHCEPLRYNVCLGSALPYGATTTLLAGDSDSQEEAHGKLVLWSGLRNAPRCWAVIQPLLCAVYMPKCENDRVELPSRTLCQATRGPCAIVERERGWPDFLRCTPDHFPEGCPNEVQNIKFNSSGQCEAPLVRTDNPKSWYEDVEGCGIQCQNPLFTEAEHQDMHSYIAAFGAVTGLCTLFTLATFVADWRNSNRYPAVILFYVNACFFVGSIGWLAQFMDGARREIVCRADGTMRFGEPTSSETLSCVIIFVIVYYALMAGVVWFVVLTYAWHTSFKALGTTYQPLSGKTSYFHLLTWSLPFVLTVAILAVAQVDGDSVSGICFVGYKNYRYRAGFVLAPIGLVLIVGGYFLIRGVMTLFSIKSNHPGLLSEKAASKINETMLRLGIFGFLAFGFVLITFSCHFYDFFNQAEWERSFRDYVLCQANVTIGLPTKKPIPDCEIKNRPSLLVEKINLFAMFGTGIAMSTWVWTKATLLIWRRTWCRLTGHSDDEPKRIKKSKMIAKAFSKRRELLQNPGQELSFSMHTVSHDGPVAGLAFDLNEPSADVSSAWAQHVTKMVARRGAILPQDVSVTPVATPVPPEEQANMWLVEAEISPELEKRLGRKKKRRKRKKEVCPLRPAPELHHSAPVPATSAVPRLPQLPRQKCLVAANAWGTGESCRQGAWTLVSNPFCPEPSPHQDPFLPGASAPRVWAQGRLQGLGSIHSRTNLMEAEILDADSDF

As for `C[C@H]1COC(=O)[C@@H](N)CC/C=C/C[C@@H](CC(=O)N(CCO)Cc2ccccc2)C(=O)N1`, the Activity entry in data set [1] was “Non-toxic”; on Sonic hedgehog protein [3], “Dose-dependent effect”. In addition, the inhibition result in [2] is “Active”.
In the case of `CC1=C2C[C@H]3[C@@H](CC=C4C[C@@H](O)CC[C@@]43C)[C@@H]2CC[C@]12O[C@@H]1C[C@H](C)CN[C@H]1[C@H]2C`, the inhibition entry in [4] and in data set [5] was “Active” throughout.
The Kd is a measure of binding affinity in units of concentration. Higher therefore signals a looser complex. With `O=C(C[C@@H]1C/C=C/CCC(=O)O[C@H](c2ccccc2)CNC1=O)NCc1ccc(Cl)cc1` [ROBOTNIKININ], the outcome (at Sonic hedgehog protein [6]; on Sonic hedgehog protein [13]; in data set [15]; on Sonic hedgehog protein [16]; on Sonic hedgehog protein [20]) was inactive. The inhibition result in data set [7] and in [10] was “inactive” in each case. Also, the inhibition entry (in data set [8]; in data set [9]; at Sonic hedgehog protein [11]; in data set [12]; on Sonic hedgehog protein [14]; at Sonic hedgehog protein [17]) was “Active” in each case. The inhibition entry (on Sonic hedgehog protein [18]; in [19]) was “Active” throughout. In addition, the Activity result in [1] is on record as “Non-toxic”. Besides, the inhibition entry in [2] was “Dose-dependent effect”. Moreover, the Kd on Sonic hedgehog protein [3] turned out to be 3.1 µM.

For the origin of these results see ChEMBL document CHEMBL1212710, “A small molecule that binds Hedgehog and blocks its signaling in human cells” (Nat Chem Biol, 2009).
